Among the data in ChEMBL document CHEMBL1137383, “New efficient substrates for semicarbazide-sensitive amine oxidase/VAP-1 enzyme: analysis by SARs and computational docking” (J Med Chem, 2006) are Activity values, retold here.

For assay [1], the target named is T1, Amine oxidase [copper-containing] 3 (Homo sapiens) (UniProt Q16853).
T1 sequence (whole entry): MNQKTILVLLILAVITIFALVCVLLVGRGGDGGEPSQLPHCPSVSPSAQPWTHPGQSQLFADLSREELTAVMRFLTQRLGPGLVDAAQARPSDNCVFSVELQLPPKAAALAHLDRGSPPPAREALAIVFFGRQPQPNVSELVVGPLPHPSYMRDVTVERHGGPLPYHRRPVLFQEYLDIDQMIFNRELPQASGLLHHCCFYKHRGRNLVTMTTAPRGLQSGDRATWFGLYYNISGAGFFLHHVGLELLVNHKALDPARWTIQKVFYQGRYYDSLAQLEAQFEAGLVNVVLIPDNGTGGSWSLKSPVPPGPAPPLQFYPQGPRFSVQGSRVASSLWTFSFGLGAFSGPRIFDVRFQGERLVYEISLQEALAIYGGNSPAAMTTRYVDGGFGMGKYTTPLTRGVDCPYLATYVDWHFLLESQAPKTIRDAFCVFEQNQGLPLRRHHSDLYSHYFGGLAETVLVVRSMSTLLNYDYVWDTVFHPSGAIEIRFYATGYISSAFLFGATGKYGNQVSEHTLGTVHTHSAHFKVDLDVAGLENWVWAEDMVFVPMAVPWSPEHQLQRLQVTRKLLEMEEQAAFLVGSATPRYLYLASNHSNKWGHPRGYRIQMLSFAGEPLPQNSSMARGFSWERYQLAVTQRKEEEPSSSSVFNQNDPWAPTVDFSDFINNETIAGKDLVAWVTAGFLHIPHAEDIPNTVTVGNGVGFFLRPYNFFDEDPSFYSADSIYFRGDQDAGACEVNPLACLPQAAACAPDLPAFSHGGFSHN
Put plainly: Activity of human SSAO measured as hydrogen peroxide production at 1 mM relative to benzylamine oxidation. The format is functional. An outline of the steps: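 Human recombinant VAP-1 (0.1 µg protein/assay) in 0.2 mol/L phosphate buffer pH 7.4, 50 min at 37 °C; amine at 1 mM added with HRP/Amplex Red mix. H2O2 fluorescence (ex 545/em 590) read every 5 min, quantified against H2O2 standard curve; semicarbazide-preincubated (250 µM, 20 min) background subtracted. Mean percentage relative to benzylamine-derived H2O2.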

The test system of assay [2] is Adipocyte. The experiment in a line: Stimulation of glucose transport in mouse adipocytes at 0.1 mM in presence of sodium orthovanadate. Type of assay: functional, cell-based. An outline of the steps: (§1)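 Adipocytes from internal fat pads of male Swiss mice (30-35 g), collagenase-isolated, incubated 45 min at 37 °C with amine ± 1 mM sodium orthovanadate (± 1 mM semicarbazide); then 2-deoxy-D-[3H]glucose (0.1 mM final) uptake over 10 min. Two experiments in triplicate, mean ± SEM.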

Assay [3] concerns Adipocyte. Put plainly: Stimulation of glucose transport in mouse adipocytes at 1 mM in presence of sodium orthovanadate. The format is functional, cell-based. The gist of the method:
as §1

Assay [4] has as its target T2, Amine oxidase [copper-containing] 3 (Mus musculus) (UniProt O70423).
T2 sequence (whole entry): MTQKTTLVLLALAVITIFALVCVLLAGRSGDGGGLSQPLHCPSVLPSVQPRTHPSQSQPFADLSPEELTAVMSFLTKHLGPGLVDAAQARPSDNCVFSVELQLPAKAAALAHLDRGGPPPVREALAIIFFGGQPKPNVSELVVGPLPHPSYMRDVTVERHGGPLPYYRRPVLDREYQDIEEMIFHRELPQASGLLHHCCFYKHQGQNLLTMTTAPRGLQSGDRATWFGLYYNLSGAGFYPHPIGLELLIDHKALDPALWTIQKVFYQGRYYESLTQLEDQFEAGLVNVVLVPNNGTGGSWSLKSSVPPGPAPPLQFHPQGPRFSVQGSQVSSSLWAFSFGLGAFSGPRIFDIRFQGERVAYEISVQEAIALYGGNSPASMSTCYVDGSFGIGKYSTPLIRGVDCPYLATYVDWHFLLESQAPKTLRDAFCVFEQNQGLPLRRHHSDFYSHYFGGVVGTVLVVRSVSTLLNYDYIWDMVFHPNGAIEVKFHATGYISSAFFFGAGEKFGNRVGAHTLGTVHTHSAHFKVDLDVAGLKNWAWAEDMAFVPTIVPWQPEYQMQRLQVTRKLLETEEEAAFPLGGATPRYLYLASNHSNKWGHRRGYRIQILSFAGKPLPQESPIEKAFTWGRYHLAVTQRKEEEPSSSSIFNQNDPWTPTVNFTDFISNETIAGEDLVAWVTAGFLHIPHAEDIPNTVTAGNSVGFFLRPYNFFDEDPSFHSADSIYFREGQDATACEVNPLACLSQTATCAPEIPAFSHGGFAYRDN
The experiment in a line: Activity of mouse SSAO measured as hydrogen peroxide production at 100 uM relative to benzylamine oxidation. Type of assay: functional. The gist of the method:
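Mouse adipose tissue membranes (Swiss mice, 1 µg protein/assay) in 0.2 mol/L phosphate buffer pH 7.4, 50 min at 37 °C; amine at 100 µM added with HRP/Amplex Red. H2O2 fluorescence (ex 545/em 590) vs H2O2 standard curve, minus 250 µM semicarbazide (20 min preincubation) background. Mean percentage relative to benzylamine-derived H2O2.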

Each structure is given as a SMILES string. Calls of active or inactive are those of the source. No cut-off for these calls is given here.

Regarding `NCCCCc1ccccc1`, the Activity was determined as 166% in assay [1] and 71% in assay [4]. Further, the result in the assay on Adipocyte [2] and with Adipocyte [3] was Active.

On to `NCc1cccc(CNC(=O)CI)c1`, for which the Activity worked out at 38% in assay [1] and 61% in assay [4].

On to `NCc1ccc(OC(F)(F)F)cc1`, for which the Activity came out at 0% in assay [1] and 66.2% in assay [4].

Regarding `NCCc1ccc(O)c(O)c1`, the Activity in assay [1] and in assay [4] was 0% in each case.

Regarding `NCc1ccc(O)c(Br)c1`, the Activity in assay [1] and in assay [4] was 0% each time.

As for `CC(C)c1ccc(CN)cc1`, the Activity in assay [1] and in assay [4] was 0% in each case.

As for `NCc1ccc(OCc2ccccc2)cc1`, the Activity in assay [1] and in assay [4] was 0% in each case.

Regarding `CCCCc1ccc(CN)cc1`, the Activity amounted to 5% in assay [1] and 24% in assay [4].

Turning to `NCc1ccc(C(=O)NCc2cccc(CN)c2)cc1`, the Activity in assay [1] was found to be 17%; in assay [4], 12%.

For the compound `COc1cc(F)cc(CN)c1`, the Activity in assay [1] is 2.53%; in assay [4], 4.86%.

Consider `NCCCc1ccccc1`, for which the results for the Activity in assay [1] and in assay [4] were 44% and 40%, respectively.

On to `NCc1cccc(CNC(=O)c2ccccc2)c1`, for which the figures for the Activity in assay [1] and in assay [4] were 17% and 58%, respectively.

With `NCCOc1ccccc1`, the Activity in assay [1] stood at 17.9%; in assay [4], 14.6%.

On to `NCc1cccc(CN)c1`, for which the Activity in assay [1] and in assay [4] was 0% in each case.

Take `CC(N)c1cccc2ccccc12` (centres undefined): the Activity was 11% in assay [1] and 0% in assay [4].

With `CCc1ccc(CN)cc1`, the Activity came to 14% in assay [1] and 26% in assay [4].

On to `C=CCOC(=O)NCc1cccc(CN)c1`, for which the Activity in assay [1] is 21%; in assay [4], 49%.

Consider `NCc1c(O)ccc2ccccc12`, for which the Activity in assay [1] and in assay [4] was 0% each time.

With `NCc1cccc(CNC(=O)c2ccc(Br)cc2)c1`, the Activity in assay [1] is 16%; in assay [4], 46%.

Regarding `COc1cccc2[nH]cc(CCN)c12`, the Activity is 0% in assay [1] and 5.54% in assay [4].

As to `NCc1cccc(CNC(=O)c2ccc(O)cc2)c1`, the Activity in assay [1] amounted to 5%; in assay [4], 26%.

In the case of `COc1ccc(CN)c2ccccc12`, the Activity in assay [1] was 0.7%; in assay [4], 0%.

Consider `NCc1cccc(CNC(=O)c2ccc(O)cc2O)c1`, for which the Activity in assay [1] and in assay [4] was 0% in each case.

`COc1ccc(CCN)cc1OC`: the Activity worked out at 0% in assay [1] and 3.8% in assay [4].

As to `COc1ccc(CN)cc1`, the Activity in assay [1] is 0%; in assay [4], 4.56%.

For `COc1cc(CN)cc(OC)c1`, the results for the Activity in assay [1] and in assay [4] were 0% and 0.75%, respectively.

Take `NCc1ccc(CN)cc1`: the Activity in assay [1] and in assay [4] was 0% each time.

With `NCc1ccc(C(F)(F)F)cc1`, the Activity in assay [1] was 4%; in assay [4], 35%.

Regarding `NCc1ccc(C(=O)O)cc1`, the Activity in assay [1] came to 0%; in assay [4] it was 4.06%.

As to `CC(=O)N[C@H](C(=O)NCc1cccc(CN)c1)c1ccccc1`, the values for the Activity in assay [1] and in assay [4] were 2% and 13%, respectively.

Consider `CC(=O)NCc1cccc(CN)c1`, for which the Activity was 3% in assay [1] and 16% in assay [4].

With `NCc1ccc(-c2ccccc2)cc1`, the Activity in assay [1] amounted to 0%; in assay [4], 3.77%.

`Cc1ccc(CN)cc1F`: the values for the Activity in assay [1] and in assay [4] were 88% and 133%, respectively.

For the compound `NCc1ccccc1`, the Activity in assay [1] and in assay [4] was 100% each time. Besides, the result in the assay with Adipocyte [2] and with Adipocyte [3] was Active.

As to `Cc1ccc(CN)cc1`, the Activity in assay [1] and in assay [4] was 0% each time.

Take `NCc1ccc(F)cc1`: the Activity in assay [1] came to 134%; in assay [4], 127%.

With `CCC(=O)NCc1cccc(CN)c1`, the Activity was 4% in assay [1] and 27% in assay [4].

As to `NCc1cccc([N+](=O)[O-])c1O`, the Activity in assay [1] is 0.11%; in assay [4], 5.47%.

On to `Cc1ccc(S(=O)(=O)NCc2cccc(CN)c2)cc1`, for which the Activity in assay [1] is 12%; in assay [4], 14%.

As to `NCc1ccccc1F`, the Activity in assay [1] was determined as 1.3%; in assay [4], 44%.

Regarding `COc1ccc(O)c(CN)c1`, the Activity in assay [1] and in assay [4] was 0% each time.

As to `NCc1ccc(OC(F)(F)F)cc1OC(F)(F)F`, the Activity in assay [1] and in assay [4] was 0% in each case.

Take `NCCc1ccc(F)cc1`: the values for the Activity in assay [1] and in assay [4] were 35% and 18%, respectively.

Turning to `CC(C)(C)c1ccc(CN)cc1`, the Activity in assay [1] is 0%; in assay [4], 1%.

Turning to `NCCc1ccccc1`, the results for the Activity in assay [1] and in assay [4] were 21% and 19%, respectively.
